According to ChEMBL document CHEMBL4428051, “Preclinical Activity of New [1,2]Oxazolo[5,4-e]isoindole Derivatives in Diffuse Malignant Peritoneal Mesothelioma” (J Med Chem, 2016):
Blank lines part the entries; values can stand above or below the molecule they belong to. The source made the active and inactive calls. No cut-off for these calls is given here.

Tests used:
[1] = system: Panel NCI-60 (60 carcinoma cell lines); assay: Growth inhibition of human NCI60 cells at 10^-4 to 10^-8 M after 48 hrs by sulforhodamine B assay; assay type: functional, cell-based
[2] = molecular target: T1, Tubulin (Homo sapiens) (UniProt P68371+Q9H4B7+P0DPH7+P68366+Q13509+Q71U36+P04350+Q3ZCM7+P07437+P68363+Q9BQE3+Q6PEY2+Q13885+Q9BVA1+Q9BUF5); assay: Inhibition of tubulin polymerization in human STO cells at 2 nM after 24 hrs by Western blot analysis relative to soluble fraction of tubulin; assay type: cell-based
[3] = species on record: Homo sapiens; assay: Cell cycle arrest in human MP4 cells assessed as decrease in cell levels at S phase at IC50 after 48 to 72 hrs by propidium iodide staining-based flow cytometric method; assay type: functional
How it was run: (§1)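 Cells exposed to drug or 1% (v/v) DMSO control for 48 and 72 h. Adherent and floating cells fixed in 70% EtOH, then stained 30 min at 4 °C with propidium iodide 50 μg/mL, RNase and 0.05% Nonidet-P40 in PBS. Flow cytometry read ≥30000 events; G1, S and G2/M percentages fitted with the Modfit model; mean of three independent experiments.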

[4] = species on record: Homo sapiens; assay: Cell cycle arrest in human STO cells assessed as decrease in cell levels at G1 phase at IC50 after 48 to 72 hrs by propidium iodide staining-based flow cytometric method; assay type: functional; how it was run: as §1
[5] = species on record: Homo sapiens; assay: Cell cycle arrest in human STO cells assessed as decrease in cell levels at S phase at IC50 after 48 to 72 hrs by propidium iodide staining-based flow cytometric method; assay type: functional; how it was run: as §1
[6] = Cell cycle arrest in human MP8 cells assessed as mitotic cells at 13 nM after 72 hrs by MPM2 staining-based fluorescence microscopic analysis relative to control; assay type: functional
[7] = species on record: Homo sapiens; assay: Cell cycle arrest in human MP4 cells assessed as accumulation at G2/M phase at IC50 after 48 to 72 hrs by propidium iodide staining-based flow cytometric method; assay type: functional; how it was run: as §1
[8] = species on record: Homo sapiens; assay: Cell cycle arrest in human MP4 cells assessed as decrease in cell levels at G1 phase at IC50 after 48 to 72 hrs by propidium iodide staining-based flow cytometric method; assay type: functional; how it was run: as §1
[9] = molecular target: T2, Tubulin (Sus scrofa) (UniProt P02554+P02550); assay: Inhibition of GTP-induced porcine tubulin polymerization at 10 uM measured every minute up to 60 mins relative to control; assay type: protein assay
How it was run: (§2)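 Test agent or taxol/vinorelbine was added at 10 μmol/L. Polymerization was started at 37 °C and followed by absorbance at 340 nm every minute up to 60 min.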

[10] = molecular target: T1, Tubulin (Homo sapiens); assay: Inhibition of tubulin polymerization in human MP4 cells at 10 nM after 24 hrs by Western blot analysis relative to soluble fraction of tubulin; assay type: cell-based
[11] = species on record: Homo sapiens; assay: Cell cycle arrest in human STO cells assessed as accumulation at G2/M phase at IC50 after 48 to 72 hrs by propidium iodide staining-based flow cytometric method; assay type: functional; how it was run: as §1
[12] = Cell cycle arrest in human STO cells assessed as mitotic cells at 2 nM after 72 hrs by MPM2 staining-based fluorescence microscopic analysis relative to control; assay type: functional
[13] = molecular target: T2, Tubulin (Sus scrofa); assay: Induction of GTP-induced porcine tubulin polymerization at 10 uM measured every minute up to 60 mins relative to control; assay type: protein assay; how it was run: as §2
[14] = Cell cycle arrest in human MP8 cells assessed as mitotic cells at 18 nM after 72 hrs by MPM2 staining-based fluorescence microscopic analysis relative to control; assay type: functional
[15] = Cell cycle arrest in human STO cells assessed as mitotic cells at 1 nM after 72 hrs by MPM2 staining-based fluorescence microscopic analysis relative to control; assay type: functional
[16] = species on record: Homo sapiens; assay: Cell cycle arrest in human STO cells assessed as decrease in cell levels at S phase at IC50 to IC80 after 48 to 72 hrs by propidium iodide staining-based flow cytometric method; assay type: functional; how it was run: as §1
[17] = species on record: Homo sapiens; assay: Cell cycle arrest in human MP4 cells assessed as decrease in cell levels at S phase at IC50 to IC80 after 48 to 72 hrs by propidium iodide staining-based flow cytometric method; assay type: functional; how it was run: as §1
[18] = species on record: Homo sapiens; assay: Cell cycle arrest in human MP4 cells assessed as decrease in cell levels at G1 phase at IC50 to IC80 after 48 to 72 hrs by propidium iodide staining-based flow cytometric method; assay type: functional; how it was run: as §1
[19] = molecular target: T1, Tubulin (Homo sapiens); assay: Inhibition of tubulin polymerization in human STO cells at IC50 after 24 hrs by Western blot analysis relative to soluble fraction of tubulin; assay type: cell-based
[20] = Toxicity in athymic nude mouse xenografted with human STO cells assessed as drug tolerance at 5 mg/kg, ip administrated every 7 days for 4 weeks starting from day 10 post tumor implantation; assay type: organism-based; conditions: in vivo
How it was run: (§3)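 Female nude mice, 6−8 weeks old, with 10⁷ exponentially growing STO cells injected subcutaneously into the right flank. Eight mice per group, randomly assigned to vehicle control or treatment. Compound was given ip in 10% DMSO / 90% saline. Tumor diameters were measured weekly by caliper.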

[21] = species on record: Homo sapiens; assay: Cell cycle arrest in human STO cells assessed as decrease in cell levels at G1 phase at IC50 to IC80 after 48 to 72 hrs by propidium iodide staining-based flow cytometric method; assay type: functional; how it was run: as §1
[22] = Toxicity in athymic nude mouse xenografted with human STO cells assessed as body weight loss at 5 mg/kg, ip administrated every 7 days for 4 weeks starting from day 10 post tumor implantation; assay type: organism-based; conditions: in vivo; how it was run: as §3
[23] = Cell cycle arrest in human MP8 cells assessed as mitotic cells at IC50 after 72 hrs by MPM2 staining-based fluorescence microscopic analysis relative to control; assay type: functional
[24] = Induction of apoptosis in human STO cells assessed as increase in caspase-3 catalytic activity by measuring DEVD-pNA hydrolysis at IC80 after 72 hrs by spectrofluorometric method relative to control; assay type: functional
How it was run: (§4)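 STO and MP4 cells were exposed 72 h to drug or to 1% (v/v) DMSO control, then washed, pelleted and lysed. Total protein was mixed with DEVD-pNA for 1 h at 37 °C. Hydrolysis was read fluorometrically, ex 380/em 460 nm, as relative fluorescence units. Mean of three independent experiments.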

[25] = Toxicity in athymic nude mouse xenografted with human STO cells assessed as mortality at 5 mg/kg, ip administrated every 7 days for 4 weeks starting from day 10 post tumor implantation; assay type: organism-based; conditions: in vivo; how it was run: as §3
[26] = system: WI-38; assay: Growth inhibition of human WI38 cells after 72 hrs by MTS assay; assay type: cell-based; conditions: WI-38, 72 h
[27] = Growth inhibition of human MP4 cells after 72 hrs by MTS assay; assay type: functional
How it was run: (§5)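 DMPM lines were kept in DMEM F12 with 10% heat-inactivated FBS at 37 °C, 5% CO₂. 4500 cells/well were plated 24 h, then exposed 72 h to 0.1−100 μM; vehicle was 0.01% DMSO. MTS read at OD 490 nm and expressed as % of DMSO-treated cells. Eight replicates per condition, ≥3 independent repeats. IC50 and IC80 were taken graphically from dose–response curves.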

[28] = species on record: Homo sapiens; assay: Cell cycle arrest in human MP4 cells assessed as accumulation at G2/M phase at IC50 to IC80 by propidium iodide staining-based flow cytometric method; assay type: functional; conditions: TDE = time-dependent effect; how it was run: as §1
[29] = system: Homo sapiens; assay: Antitumor activity against human STO cells xenografted in athymic nude mouse assessed as suppression of cell proliferation at 5 mg/kg, ip administrated every 7 days for 4 weeks starting from day 10 post tumor implantation measured post last dose by Ki67 immunohistochemical staining-based assay; assay type: functional, organism-based
How it was run: (§6)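 Female nude mice, 6−8 weeks old, given 10⁷ exponentially growing STO cells s.c. in the right flank; 8 mice/group. Drug in 10% DMSO/90% saline, 5 mg/kg ip q7dx4 from day 10 after inoculum; controls got vehicle. Tumour diameters caliper-measured weekly, TV = d²×D/2, TVI% = 100 − (mean TV treated/mean TV control × 100). Ki67 staining on formalin-fixed paraffin sections of tumours after the last treatment.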

[30] = Antitumor activity against human STO cells xenografted in athymic nude mouse assessed as tumor growth inhibition at 5 mg/kg, ip administrated every 7 days for 4 weeks starting from day 10 post tumor implantation relative to control; assay type: functional; conditions: read-out: TGI; how it was run: as §6
[31] = molecular target: T1, Tubulin (Homo sapiens); assay: Inhibition of tubulin polymerization in human MP4 cells at IC50 after 24 hrs by Western blot analysis relative to soluble fraction of tubulin; assay type: cell-based
[32] = species on record: Homo sapiens; assay: Induction of apoptosis in human MP4 cells assessed as increase in caspase-3 catalytic activity by measuring DEVD-pNA hydrolysis at IC50 to IC80 by spectrofluorometric method; assay type: functional, cell-based; conditions: TDE = time-dependent effect
[33] = species on record: Homo sapiens; assay: Induction of apoptosis in human STO cells assessed as increase in caspase-3 catalytic activity by measuring DEVD-pNA hydrolysis at IC50 to IC80 by spectrofluorometric method; assay type: functional, cell-based; conditions: TDE = time-dependent effect
[34] = Cell cycle arrest in human STO cells assessed as mitotic cells at IC50 after 72 hrs by MPM2 staining-based fluorescence microscopic analysis relative to control; assay type: functional
[35] = species on record: Homo sapiens; assay: Cell cycle arrest in human STO cells assessed as accumulation at G2/M phase at IC50 to IC80 by propidium iodide staining-based flow cytometric method; assay type: functional; conditions: TDE = time-dependent effect; how it was run: as §1
[36] = Induction of apoptosis in human MP4 cells assessed as increase in caspase-3 catalytic activity by measuring DEVD-pNA hydrolysis at IC80 after 72 hrs by spectrofluorometric method relative to control; assay type: functional; how it was run: as §4
[37] = Growth inhibition of human MP8 cells after 72 hrs by MTS assay; assay type: functional; conditions: MP8, 72 h; how it was run: as §5
[38] = Growth inhibition of human STO cells after 72 hrs by MTS assay; assay type: functional; how it was run: as §5

T2 sequence (P02550 whole entry, looked up): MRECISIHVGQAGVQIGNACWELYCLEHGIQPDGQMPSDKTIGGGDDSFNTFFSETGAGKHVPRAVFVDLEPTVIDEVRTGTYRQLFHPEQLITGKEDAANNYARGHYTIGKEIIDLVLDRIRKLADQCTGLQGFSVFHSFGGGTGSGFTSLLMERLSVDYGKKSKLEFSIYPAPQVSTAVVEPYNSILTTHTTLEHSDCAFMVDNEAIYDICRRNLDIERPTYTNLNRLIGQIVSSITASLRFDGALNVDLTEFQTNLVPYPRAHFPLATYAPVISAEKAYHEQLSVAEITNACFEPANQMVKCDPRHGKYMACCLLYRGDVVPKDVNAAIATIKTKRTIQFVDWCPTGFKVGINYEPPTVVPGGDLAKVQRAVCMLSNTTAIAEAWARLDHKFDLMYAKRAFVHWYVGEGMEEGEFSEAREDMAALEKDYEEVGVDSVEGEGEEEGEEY
T2 sequence (P02554 whole entry, looked up): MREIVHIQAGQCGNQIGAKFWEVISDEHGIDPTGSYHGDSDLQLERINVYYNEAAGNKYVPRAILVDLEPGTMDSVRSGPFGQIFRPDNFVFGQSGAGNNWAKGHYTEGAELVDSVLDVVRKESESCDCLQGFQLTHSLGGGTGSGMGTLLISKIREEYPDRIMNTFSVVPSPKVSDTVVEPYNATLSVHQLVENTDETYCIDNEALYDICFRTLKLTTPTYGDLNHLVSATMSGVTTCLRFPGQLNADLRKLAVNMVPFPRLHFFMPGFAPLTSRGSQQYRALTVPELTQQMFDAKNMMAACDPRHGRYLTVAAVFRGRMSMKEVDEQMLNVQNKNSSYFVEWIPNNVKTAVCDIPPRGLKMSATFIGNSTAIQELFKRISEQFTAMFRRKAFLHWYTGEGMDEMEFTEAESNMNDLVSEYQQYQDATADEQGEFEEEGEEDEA

Structure (SMILES): COc1ccc(Cn2cc3c(c2-c2ccccc2)CCc2cnoc2-3)cc1N
growth inhibition (GI) [1]: Active

Structure (SMILES): COc1ccc(Cn2cc3c(c2-c2cc(OC)c(OC)c(OC)c2)CCc2cnoc2-3)cc1[N+](=O)[O-]
growth inhibition (GI) [1]: Active

Structure (SMILES): COc1ccc(Cn2cc3c(c2-c2ccc(O)cc2)CCc2cnoc2-3)cc1
growth inhibition (GI) [1]: Active

inhibition [2]: Active
inhibition [9]: Active
inhibition [10]: Active
Structure (SMILES): CCC1=C[C@@H]2CN(C1)Cc1c([nH]c3ccccc13)[C@@](C(=O)OC)(c1cc3c(cc1OC)N(C)[C@H]1[C@@](O)(C(=O)OC)[C@H](OC(C)=O)[C@]4(CC)C=CCN5CC[C@]31[C@@H]54)C2 [VINORELBINE]
Activity [3]: Active
Activity [4]: Active
Activity [5]: Active
Activity [6]: 30 - 50%
Activity [7]: Active
Activity [8]: Active
Activity [11]: Active
Activity [12]: 30 - 50%

Activity [13]: Active
Structure (SMILES): CC(=O)O[C@H]1C(=O)[C@@]2(C)[C@H]([C@H](OC(=O)c3ccccc3)[C@]3(O)C[C@H](OC(=O)[C@H](O)[C@@H](NC(=O)c4ccccc4)c4ccccc4)C(C)=C1C3(C)C)[C@]1(OC(C)=O)CO[C@@H]1C[C@@H]2O [PACLITAXEL]
Activity [3]: Active
Activity [4]: Active
Activity [14]: 30 - 50%
Activity [5]: Active
Activity [7]: Active
Activity [8]: Active
Activity [11]: Active
Activity [15]: 30 - 50%

Structure (SMILES): COc1ccc(Cn2cc3c(c2-c2cc(OC)c(OC)c(OC)c2)CCc2cnoc2-3)cc1
growth inhibition (GI) [1]: Active

Structure (SMILES): COc1ccc(Cn2cc3c(c2-c2cc(OC)c(OC)c(OC)c2)CCc2cnoc2-3)cc1N
Activity [16]: Active
Activity [17]: Active
Activity [18]: Active
inhibition [19]: Active
Activity [20]: Non-Toxic
Activity [21]: Active
Activity [22]: Non-Toxic
Activity [23]: 30 - 50%
fold change (FC) [24]: 38.5
Activity [25]: Non-Toxic
IC50 [26]: > 100000 nM
IC50 [27]: 160 nM
Activity [28]: Tde
Activity [29]: Active
inhibition in vivo at 5 mg/kg [30]: 59%
inhibition [31]: Active
Activity [32]: Tde
Activity [33]: Tde
growth inhibition (GI) [1]: Active
Activity [34]: 30 - 50%
Activity [35]: Tde
inhibition [9]: Active
fold change (FC) [36]: 35
IC50 [37]: 130 nM
IC50 [38]: 70 nM

Structure (SMILES): COc1ccc(Cn2cc3c(c2-c2ccc(OC)cc2)CCc2cnoc2-3)cc1
growth inhibition (GI) [1]: Active

Structure (SMILES): COc1ccc(Cn2cc3c(c2-c2ccccc2)CCc2cnoc2-3)cc1
growth inhibition (GI) [1]: Active
